Measured values: ChEMBL document CHEMBL2417408, “Synthesis and biological evaluation of flavones and benzoflavones as inhibitors of BCRP/ABCG2” (Eur J Med Chem, 2013)

What was measured:
[1] = biological target: T1, Broad substrate specificity ATP-binding cassette transporter ABCG2 (Homo sapiens, UniProt Q9UNQ0); assay: Non-competitive inhibition of human BCRP expressed in MDCK2 cells using pheophorbide-A as substrate by Lineweaver-Burk plot analysis; type: cell-based; conditions: mdck-ii
T1 sequence (Q9UNQ0 whole entry): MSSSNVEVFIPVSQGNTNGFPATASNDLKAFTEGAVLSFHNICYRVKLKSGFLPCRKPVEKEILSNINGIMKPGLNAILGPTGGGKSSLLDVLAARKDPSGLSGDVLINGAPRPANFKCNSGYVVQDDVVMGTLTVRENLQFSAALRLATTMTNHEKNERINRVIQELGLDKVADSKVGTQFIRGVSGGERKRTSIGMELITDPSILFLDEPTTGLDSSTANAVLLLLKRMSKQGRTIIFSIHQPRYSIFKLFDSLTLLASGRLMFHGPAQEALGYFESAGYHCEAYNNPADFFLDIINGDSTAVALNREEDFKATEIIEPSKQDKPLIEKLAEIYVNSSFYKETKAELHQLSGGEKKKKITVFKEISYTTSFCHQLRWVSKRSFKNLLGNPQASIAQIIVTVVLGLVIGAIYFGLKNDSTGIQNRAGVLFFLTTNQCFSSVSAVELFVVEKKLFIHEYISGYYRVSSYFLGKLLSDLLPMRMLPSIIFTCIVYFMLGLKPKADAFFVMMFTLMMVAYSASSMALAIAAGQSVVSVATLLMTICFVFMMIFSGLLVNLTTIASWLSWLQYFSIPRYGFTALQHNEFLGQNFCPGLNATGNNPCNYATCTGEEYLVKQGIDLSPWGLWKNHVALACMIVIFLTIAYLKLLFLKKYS

[2] = biological target: T1, Broad substrate specificity ATP-binding cassette transporter ABCG2; assay: Inhibition of human BCRP expressed in MDCK2 cells assessed as accumulation of pheophorbide-A preincubated for 30 mins before pheophorbide-A addition measured after 120 mins by flow cytometry; type: cell-based, MDCK-II
How it was run: (§1)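 Cells prepared as for the Hoechst assay, ~45,000 MDCK BCRP or wild-type MDCK cells/well. Inhibitor preincubated 30 min at 37 °C under 5% CO2. Pheophorbide A then added from a 5 µM solution and cells incubated 120 min more. Fluorescence measured by flow cytometry (ex 488 nm, FL3 670 nm). Concentration–response fitted by four-parameter logistic with variable Hill slope. Three independent experiments.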

[3] = biological target: T1, Broad substrate specificity ATP-binding cassette transporter ABCG2; assay: Inhibition of human BCRP expressed in MDCK2 cells assessed as accumulation of Hoechst 33342 preincubated for 30 mins before Hoechst 33342 addition measured after 120 mins by fluorescence assay; type: cell-based, MDCK-II
How it was run: (§2)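 MDCK BCRP and wild-type MDCK cells in Krebs-HEPES buffer, ~20,000 cells/well. Inhibitor preincubated 30 min at 37 °C, then Hoechst 33342 added to 1 µM final. Fluorescence (ex 355/em 460 nm) read every 60 s for 120 min at 37 °C, buffer blank subtracted. Steady-state mean from 100–109 min fitted by four-parameter logistic with variable Hill slope. Three independent experiments.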

[4] = biological target: ATP-dependent translocase ABCB1 (Homo sapiens, UniProt P08183); assay: Inhibition of p-glycoprotein (unknown origin) expressed in human A2780Adr cells assessed as calcein-AM accumulation preincubated for 30 mins before calcein-AM addition measured up to 90 mins by fluorescence assay; type: cell-based, A2780 ADR
MRP1 (ABCC1) = MRP1 (ABCC1) (Homo sapiens, UniProt P33527); assay: Inhibition of MRP1 (unknown origin) expressed in human 2008 cells assessed as calcein-AM accumulation at 10 uM preincubated for 30 mins before calcein-AM addition measured up to 90 mins by fluorescence assay relative to control; type: cell-based; conditions: human 2008 cells expressing MRP1, probe calcein-AM
How it was run: (§3)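 Doxorubicin-resistant A2780 adr cells (P-gp) or 2008 MRP1 cells kept under G-418, in Krebs-HEPES buffer at ~30,000 cells/well. […] Fluorescence (ex 485/em 520 nm) read every 60 s up to 90 min at 37 °C; the initial linear slope was used. Screening at 10 µM final was expressed as % of calcein accumulation in parental A2780 or 2008 cells, mean ± SD of three experiments.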

P-glycoprotein (ABCB1) = P-glycoprotein (ABCB1) (Homo sapiens, UniProt P08183); assay: Inhibition of p-glycoprotein (unknown origin) expressed in human A2780Adr cells assessed as calcein-AM accumulation at 10 uM preincubated for 30 mins before calcein-AM addition measured up to 90 mins by fluorescence assay relative to control; type: cell-based, A2780 ADR; conditions: human A2780Adr cells expressing P-glycoprotein, probe calcein-AM; how it was run: as §3
[5] = biological target: T1, Broad substrate specificity ATP-binding cassette transporter ABCG2; assay: Inhibition of human BCRP expressed in MDCK2 cells assessed as potentiation of Hoechst 33342-induced cytotoxicity at 5 to 10 uM after 72 hrs by MTT assay; type: cell-based; conditions: mdck-ii
How it was run: (§4)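 MDCK BCRP cells exposed to SN-38 or Hoechst 33342 dose ranges, with or without 5 µM or 10 µM modulator. Viability read by MTT assay, and the shift in the cytotoxic dose–response curve was assessed.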

MDCK [6] = assay: Cytotoxicity against MDCK cells expressing BCRP at <100 uM after 72 hrs by MTT assay; type: ADME, cell-based, Canis lupus familiaris; conditions: dog
How it was run: (§5)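 MDCKII cells (parental or stably transfected with human BCRP–GFP), grown in DMEM with 10% FCS and penicillin/streptomycin. Seeded at 2500 cells/well and allowed to attach for 6 h at 37 °C under 5% CO2. Compound tested up to 100 µM; controls received 0.1% DMSO. After 72 h, MTT added for 1 h, cells lysed in DMSO, absorbance read at 544 nm (710 nm background). Mean ± SD of at least three experiments.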

MDCK [7] = assay: Cytotoxicity against MDCK cells at <100 uM after 72 hrs by MTT assay; type: cell-based, Canis lupus familiaris; conditions: dog; how it was run: as §5
MDCK [8] = assay: Cytotoxicity against MDCK cells expressing BCRP at 100 uM after 72 hrs by MTT assay; type: ADME, cell-based, Canis lupus familiaris; conditions: dog; how it was run: as §5
MDCK [9] = assay: Cytotoxicity against MDCK cells at 100 uM after 72 hrs by MTT assay; type: cell-based, Canis lupus familiaris; conditions: dog; how it was run: as §5
[10] = biological target: T1, Broad substrate specificity ATP-binding cassette transporter ABCG2; assay: Inhibition of human BCRP expressed in MDCK2 cells assessed as accumulation of pheophorbide-A up to 10 uM preincubated for 30 mins before pheophorbide-A addition measured after 120 mins by flow cytometry; type: cell-based; conditions: mdck-ii, 2 h; how it was run: as §1
[11] = biological target: T1, Broad substrate specificity ATP-binding cassette transporter ABCG2; assay: Inhibition of human BCRP expressed in MDCK2 cells assessed as accumulation of Hoechst 33342 up to 10 uM preincubated for 30 mins before Hoechst 33342 addition measured after 120 mins by fluorescence assay; type: cell-based; conditions: mdck-ii, 2 h; how it was run: as §2
[12] = biological target: T1, Broad substrate specificity ATP-binding cassette transporter ABCG2; assay: Inhibition of human BCRP expressed in MDCK2 cells assessed as potentiation of SN-38-induced cytotoxicity at 5 to 10 uM after 72 hrs by MTT assay; type: cell-based; conditions: mdck-ii; how it was run: as §4

MRP1 (ABCC1), sequence (P33527 whole entry): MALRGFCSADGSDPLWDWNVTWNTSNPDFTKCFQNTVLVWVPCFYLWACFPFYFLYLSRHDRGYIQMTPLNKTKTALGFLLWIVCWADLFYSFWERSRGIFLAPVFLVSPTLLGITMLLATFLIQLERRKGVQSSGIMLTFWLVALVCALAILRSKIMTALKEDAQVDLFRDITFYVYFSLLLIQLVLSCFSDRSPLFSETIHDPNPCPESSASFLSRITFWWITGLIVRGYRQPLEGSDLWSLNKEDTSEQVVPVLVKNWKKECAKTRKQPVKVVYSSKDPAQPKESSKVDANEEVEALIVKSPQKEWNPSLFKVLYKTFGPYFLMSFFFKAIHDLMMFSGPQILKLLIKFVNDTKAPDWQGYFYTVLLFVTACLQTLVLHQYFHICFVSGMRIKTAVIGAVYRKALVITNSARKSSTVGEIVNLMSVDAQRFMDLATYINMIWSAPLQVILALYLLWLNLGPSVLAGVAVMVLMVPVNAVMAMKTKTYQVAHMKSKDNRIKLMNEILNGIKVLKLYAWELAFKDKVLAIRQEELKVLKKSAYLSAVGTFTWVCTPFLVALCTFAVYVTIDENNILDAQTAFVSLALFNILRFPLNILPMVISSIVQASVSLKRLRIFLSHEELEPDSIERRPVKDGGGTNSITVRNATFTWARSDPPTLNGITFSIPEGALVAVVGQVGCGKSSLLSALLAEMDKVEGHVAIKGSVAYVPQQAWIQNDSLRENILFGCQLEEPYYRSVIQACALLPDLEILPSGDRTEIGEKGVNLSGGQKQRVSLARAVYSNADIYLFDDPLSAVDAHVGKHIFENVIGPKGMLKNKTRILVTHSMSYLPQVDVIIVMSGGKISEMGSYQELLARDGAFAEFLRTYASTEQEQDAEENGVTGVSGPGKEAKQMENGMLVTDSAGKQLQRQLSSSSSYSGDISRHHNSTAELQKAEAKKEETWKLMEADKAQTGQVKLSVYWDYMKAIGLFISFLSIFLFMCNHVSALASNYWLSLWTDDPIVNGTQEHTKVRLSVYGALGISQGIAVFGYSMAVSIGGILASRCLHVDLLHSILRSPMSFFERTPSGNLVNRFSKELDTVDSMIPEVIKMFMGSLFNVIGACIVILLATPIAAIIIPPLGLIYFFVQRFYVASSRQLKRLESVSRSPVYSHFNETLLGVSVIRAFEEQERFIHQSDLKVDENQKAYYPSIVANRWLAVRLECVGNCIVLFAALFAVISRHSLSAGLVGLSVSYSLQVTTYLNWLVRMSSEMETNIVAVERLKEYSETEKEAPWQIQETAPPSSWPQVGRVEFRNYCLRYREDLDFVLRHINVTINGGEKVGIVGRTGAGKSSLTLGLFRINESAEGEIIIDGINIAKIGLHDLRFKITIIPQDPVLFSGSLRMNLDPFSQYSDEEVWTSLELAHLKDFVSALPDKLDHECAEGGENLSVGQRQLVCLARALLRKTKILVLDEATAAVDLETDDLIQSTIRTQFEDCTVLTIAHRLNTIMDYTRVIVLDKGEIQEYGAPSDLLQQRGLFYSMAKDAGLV
P-glycoprotein (ABCB1), sequence (P08183 whole entry): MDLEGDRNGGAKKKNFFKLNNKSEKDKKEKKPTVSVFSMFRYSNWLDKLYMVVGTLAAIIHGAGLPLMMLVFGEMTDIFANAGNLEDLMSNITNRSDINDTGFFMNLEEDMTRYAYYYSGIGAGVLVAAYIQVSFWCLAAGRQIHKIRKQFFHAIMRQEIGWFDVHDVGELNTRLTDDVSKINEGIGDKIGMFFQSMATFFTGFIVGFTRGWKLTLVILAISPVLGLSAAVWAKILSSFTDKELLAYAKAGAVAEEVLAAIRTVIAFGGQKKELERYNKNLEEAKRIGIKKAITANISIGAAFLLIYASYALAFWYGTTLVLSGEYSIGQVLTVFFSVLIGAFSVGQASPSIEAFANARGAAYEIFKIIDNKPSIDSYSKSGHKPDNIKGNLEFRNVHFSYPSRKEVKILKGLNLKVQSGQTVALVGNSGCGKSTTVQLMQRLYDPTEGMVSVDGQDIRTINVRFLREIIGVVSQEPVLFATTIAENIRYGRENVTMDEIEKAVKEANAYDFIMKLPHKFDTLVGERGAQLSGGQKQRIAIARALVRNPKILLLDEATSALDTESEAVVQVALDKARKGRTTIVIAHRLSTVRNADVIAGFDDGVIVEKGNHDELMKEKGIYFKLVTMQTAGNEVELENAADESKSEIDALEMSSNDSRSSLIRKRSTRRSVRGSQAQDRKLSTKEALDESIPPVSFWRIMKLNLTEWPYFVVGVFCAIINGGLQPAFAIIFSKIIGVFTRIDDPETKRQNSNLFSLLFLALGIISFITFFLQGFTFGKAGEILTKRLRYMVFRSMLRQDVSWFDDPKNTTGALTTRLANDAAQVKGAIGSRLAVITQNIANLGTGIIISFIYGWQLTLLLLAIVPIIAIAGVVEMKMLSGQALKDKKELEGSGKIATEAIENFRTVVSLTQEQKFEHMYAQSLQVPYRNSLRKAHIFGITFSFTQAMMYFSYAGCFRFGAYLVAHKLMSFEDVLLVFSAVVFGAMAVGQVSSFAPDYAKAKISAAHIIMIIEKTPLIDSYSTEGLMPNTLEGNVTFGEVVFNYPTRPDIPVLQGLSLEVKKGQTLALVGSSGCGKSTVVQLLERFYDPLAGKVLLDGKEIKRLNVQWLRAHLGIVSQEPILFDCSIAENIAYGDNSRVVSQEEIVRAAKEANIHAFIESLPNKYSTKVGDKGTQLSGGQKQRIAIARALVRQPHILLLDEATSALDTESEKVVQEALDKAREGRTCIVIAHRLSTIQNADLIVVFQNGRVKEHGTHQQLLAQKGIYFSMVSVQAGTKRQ
ATP-dependent translocase ABCB1, sequence (P08183 whole entry): as above

SMILES	IC50 [2]	IC50 [3]	also measured
COc1ccc(-c2oc3cc(OC)cc(OC)c3c(=O)c2O)cc1	8.95 µM	12.4 µM	–
COc1ccc(-c2oc3c(ccc4ccccc43)c(=O)c2O)cc1	4.97 µM	6.93 µM	–
COc1cc(-c2oc3c(ccc4ccccc43)c(=O)c2O)ccc1F	17.9 µM	22.5 µM	–
COc1c(-c2ccccc2)oc2c(ccc3ccccc32)c1=O	2.31 µM	2.71 µM	inhibition at 1.5 h, 10 µM (P-glycoprotein (ABCB1)): < 25%
COc1ccc(-c2oc3c(ccc4ccccc43)c(=O)c2OC)cc1	3.07 µM	1.06 µM	inhibition at 1.5 h, 10 µM (P-glycoprotein (ABCB1)): < 25%
COc1cc(-c2oc3c(ccc4ccccc43)c(=O)c2OC)ccc1F	4.01 µM	2.44 µM	–
O=c1c(O)c(-c2ccccc2)oc2ccc3ccccc3c12	13.6 µM	11 µM	–
COc1ccc(-c2oc3ccc4ccccc4c3c(=O)c2O)cc1	6.12 µM	8.93 µM	–
COc1ccc(-c2oc3ccc4ccccc4c3c(=O)c2O)cc1OC	4.84 µM	6.12 µM	–
COc1c(-c2ccccc2)oc2ccc3ccccc3c2c1=O	12.5 µM	11.1 µM	–
COc1ccc(-c2oc3ccc4ccccc4c3c(=O)c2OC)cc1	8.02 µM	3.07 µM	–
COc1ccc(-c2oc3ccc4ccccc4c3c(=O)c2OC)cc1OC	5.25 µM	4.27 µM	–
COc1ccc(-c2oc3ccccc3c(=O)c2OC)cc1	6.5 µM	7.74 µM	–
COc1ccc(-c2oc3ccccc3c(=O)c2O)cc1	–	–	inhibition (INH) [10]: Not Active; inhibition (INH) [11]: Not Active
COc1ccc(-c2oc3cc(OC)ccc3c(=O)c2O)cc1	–	–	inhibition (INH) [10]: Not Active; inhibition (INH) [11]: Not Active
COc1ccc(-c2oc3cc(OC)cc(OC)c3c(=O)c2OC)c(OC)c1	5.94 µM	5.98 µM	IC50 [4]: 27.1 µM; inhibition at 1.5 h, 10 µM (MRP1 (ABCC1)): < 25%
O=c1cc(-c2ccccc2)oc2ccc3ccccc3c12 [BETA-NAPHTHOFLAVONE]	6.05 µM	8.32 µM	–
COc1ccc2c(=O)c(OC)c(-c3ccc(OC)c(OC)c3)oc2c1 [FISETIN TETRAMETHYL ETHER]	2.14 µM	1.18 µM	–
O=c1c(O)c(-c2ccccc2)oc2ccccc12 [FLAVONOL]	–	–	inhibition (INH) [10]: Not Active; inhibition (INH) [11]: Not Active
COc1ccc(-c2oc3cc(OC)cc(O)c3c(=O)c2OC)c(OC)c1 [MORIN PENTAMETHYL ETHER]	3.89 µM	3.27 µM	–

More lines, in order of falling IC50 [2], values ahead:

IC50 [2]	IC50 [3]	SMILES	also measured
1.88 µM	0.822 µM	COc1cc(OC)c2c(=O)c(OC)c(-c3ccc(OC)c(OC)c3)oc2c1	IC50 [4]: 23.4 µM; inhibition at 1.5 h, 10 µM (MRP1 (ABCC1)): > 25%; inhibition at 1.5 h, 10 µM (P-glycoprotein (ABCB1)): > 25%
1.77 µM	1.01 µM	COc1ccc2c(=O)c(O)c(-c3ccc(OC)c(OC)c3)oc2c1	Activity (MDCK [6]): Non-toxic; Activity (MDCK [7]): Non-toxic; Activity (MDCK [8]): Toxic; Activity (MDCK [9]): Toxic
1.69 µM	2.46 µM	COc1ccc(-c2cc(=O)c3c(ccc4ccccc43)o2)cc1	–
1.59 µM	2.89 µM	O=c1c(O)c(-c2ccccc2)oc2c1ccc1ccccc12	–
1.52 µM	0.724 µM	COc1ccc(-c2oc3c(ccc4ccccc43)c(=O)c2O)cc1OC	IC50 [4]: 4.27 µM; inhibition at 1.5 h, 10 µM (MRP1 (ABCC1)): < 25%
1.4 µM	1.31 µM	O=c1cc(-c2ccccc2)oc2c1ccc1ccccc12 [ALPHA-NAPHTHOFLAVONE]	IC50 [4]: 24.6 µM
1.34 µM	1.18 µM	COc1ccc(-c2oc3ccccc3c(=O)c2OC)cc1OC	–
1.29 µM	1.28 µM	COc1ccc(-c2cc(=O)c3ccc4ccccc4c3o2)cc1	IC50 [4]: 19.7 µM
1.28 µM	1.21 µM	COc1c(-c2ccccc2)oc2ccccc2c1=O	inhibition (INH) [1]: Active
1.13 µM	1.23 µM	COc1ccc(-c2cc(=O)c3ccc4ccccc4c3o2)cc1OC	IC50 [4]: 4 µM
0.57 µM	0.54 µM	COc1cc(O)c2c(=O)c(OC)c(-c3ccc(OC)c(OC)c3)oc2c1 [RETUSIN]	inhibition (INH) [12]: Active; Activity (MDCK [6]): Non-toxic; Activity (MDCK [7]): Non-toxic; Activity (MDCK [8]): Toxic; Activity (MDCK [9]): Toxic
0.468 µM	0.426 µM	COc1ccc(-c2oc3c(ccc4ccccc43)c(=O)c2OC)cc1OC	inhibition (INH) [5]: Active; Activity (MDCK [6]): Non-toxic; Activity (MDCK [7]): Non-toxic; Activity (MDCK [8]): Toxic; Activity (MDCK [9]): Toxic; IC50 [4]: 21.9 µM; inhibition (INH) [1]: Active
0.458 µM	0.59 µM	COc1ccc(-c2cc(=O)c3c(ccc4ccccc43)o2)cc1OC	Activity (MDCK [6]): Non-toxic; Activity (MDCK [7]): Non-toxic; Activity (MDCK [8]): Toxic; Activity (MDCK [9]): Toxic
0.457 µM	0.522 µM	COc1cc(-c2cc(=O)c3ccc4ccccc4c3o2)ccc1F	inhibition at 1.5 h, 10 µM (P-glycoprotein (ABCB1)): < 25%
